Bioassay records deposited in PubChem BioAssay by The Scripps Research Institute Molecular Screening Center.
This excerpt belongs to a sample that is enriched for hits.
RORa inhibitor – RORA (human) inhibition | inhibition, % at 10 µM | CHO-K1 Gal4-RORA LBD luciferase reporter, luminescence | hit rate 0.43% among 65,000 | P35398;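 active means inhibition above the mean of all tested compounds plus 3 SD, cut at about 52% in these data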;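 further: 0% = RORA-transfected cells with DMSO and 100% = mock-transfected cells lacking RORA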
Target sequence (P35398 whole entry, looked up, the tested form may be a part): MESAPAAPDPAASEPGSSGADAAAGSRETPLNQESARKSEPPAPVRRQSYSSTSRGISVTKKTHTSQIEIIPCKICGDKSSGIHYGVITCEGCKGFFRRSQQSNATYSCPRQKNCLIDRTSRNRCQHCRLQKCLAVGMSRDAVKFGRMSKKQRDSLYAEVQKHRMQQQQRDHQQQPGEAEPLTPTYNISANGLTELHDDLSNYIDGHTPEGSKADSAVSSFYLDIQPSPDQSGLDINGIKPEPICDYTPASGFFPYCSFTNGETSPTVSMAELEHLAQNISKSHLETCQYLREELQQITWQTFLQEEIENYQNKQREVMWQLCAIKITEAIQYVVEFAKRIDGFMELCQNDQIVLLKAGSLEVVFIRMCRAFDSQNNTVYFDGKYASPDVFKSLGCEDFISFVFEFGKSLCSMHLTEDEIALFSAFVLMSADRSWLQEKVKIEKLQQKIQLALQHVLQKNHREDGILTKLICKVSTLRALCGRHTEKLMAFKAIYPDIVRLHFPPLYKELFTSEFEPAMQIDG
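Test system: CHO-K1 cells with Gal4-hRORA LBD fusion and pG5-luc reporter / Compound: single concentration per compound, 10 µM final / Schedule: 20 h compound treatment, 37 °C / Signal: luminescence from basal luciferase reporter expression / Read-out: % inhibition / Control set: mock-transfected cells as 100%, +RORA DMSO cells as 0% / Replicates: tested once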
Starred values were filed as active, the others as inactive.

SMILES	RORa inhibitor
COc1ccc(C2(C(=O)NCC3CCCO3)CCOCC2)cc1 (stereo not drawn)	0.9
Cc1cc(C(=O)CSc2nnc(-c3ccccc3)n2-c2ccccc2)c(C)n1-c1ncn[nH]1	-10.8
COc1ccccc1-c1nn2c(C(F)(F)F)nnc2s1	-0.4
Cc1nc(NC(=O)C2CC3CCCC(C2)C3=O)sc1C (stereo not drawn)	-62.1
O=C(CSCCO)Nc1cc(C(F)(F)F)ccc1Cl	12.8
CN(C)c1ccc(-c2ccccc2)nn1	-55.6
COc1cc(OC)cc(-c2cc3nc(C)c(CCC(=O)O)c(C)n3n2)c1	76.7*
CCOc1ccc(-c2cc(CCCC(=O)NCCCOC)no2)cc1	58.1*
Cc1ccc(-n2ncc(-c3nnc(SCC(=O)NC4CCCC4)o3)c2N)cc1C	-16.7
Cc1ccc(-c2cc3c(nn2)-c2ccccc2C3=O)cc1	82.7*
COc1ccccc1-c1cc(C(F)(F)F)nc(S(=O)(=O)CCCC(=O)NC(C)C)n1	57.0*
CCOC(=O)N1CCC(N2Cc3cccc(C(=O)N4CC(C)CC(C)C4)c3C2=O)CC1 (stereo not drawn)	12.0
COc1ccc(-c2nc(CSCC(=O)NCc3ccco3)c(C)o2)cc1	72.2*
Cc1cc(OCC(=O)N2CCOCC2)c(C(C)C)cc1Cl	2.8
COc1ccc(Cl)cc1NC(=O)CN(C1CCCCC1)S(C)(=O)=O	24.2
COc1cccc(NC(=O)CSc2nnc(-c3cc(C)n(-c4ccccc4)c3C)o2)c1	71.3*
COc1cccc(NC(=O)CNC(C)CCC(C)C)c1 (stereo not drawn)	14.0
Clc1ncn(C23CC4CC(CC(C4)C2)C3)n1	9.0
CSCCC(NC=C1C(=O)OC(C)(C)OC1=O)C(=O)O (stereo not drawn)	9.2
Cc1ccccc1NC(=O)c1cnc2ccccn2c1=O	53.5*
COc1cccc(C2C(C(=O)c3ccco3)=C(O)C(=O)N2CCCN2CCOCC2)c1OC (stereo not drawn)	5.1
CCc1ccc(-c2nc(CN3CCCC(C(=O)NCCc4ccc(OC)c(OC)c4)C3)c(C)o2)cc1 (stereo not drawn)	-10.8
Cc1cc(N)c(NC2=CC(=O)CC(C)(C)C2)cc1C	-70.5
COc1ccc(-c2csc(N3CCOCC3)n2)cc1OC	-60.9
COc1ccc(C(=O)Nn2c(SCC(=O)NCC3CCCO3)nc3ccccc3c2=O)cc1 (stereo not drawn)	67.4*
SMILES	RORa inhibitor
CCCC(NS(=O)(=O)c1ccc(Br)cc1)C(=O)O (stereo not drawn)	23.3
NC(=O)c1nn(-c2ccccc2)nc1N	18.8
O=S(=O)(NCCOC12CC3CC(CC(C3)C1)C2)c1cccc2nsnc12	23.2
CCOC(=O)c1c(C)nc(-c2ccccc2)nc1N	-51.1
COc1ccc(CNC(=O)C2CSC(=O)C2)cc1 (stereo not drawn)	10.8
Cc1ccc(-c2cnc(NC(=O)CCC(=O)N3CCCCC3)n2C)cc1	76.6*
CN(CC(=O)NCc1ccco1)S(=O)(=O)c1ccc2c(c1)n(C)c(=O)c(=O)n2C	15.0
CC(=O)N1CCc2cc(S(=O)(=O)NC3CCCc4ccccc43)ccc21 (stereo not drawn)	23.5
CCNc1nc(-c2ccc(Cl)cc2)cs1	-50.1
COc1ccc(Cc2nnc(NC(=O)Cc3cccs3)s2)cc1OC	-5.1
COc1ccccc1CNC(=O)C1COc2ccccc2O1 (stereo not drawn)	1.9
COc1ccc(C(=O)CN2CCN(c3ccc(F)cc3)CC2)cc1OC	14.0
Cn1c(=O)c2c(SCc3ccccn3)nc(-c3ccccc3)nc2n(C)c1=O	11.8
O=C(Cc1cn2ccsc2n1)NCCc1ccc(F)cc1	-14.5
COC(=O)c1ccccc1NC(=O)CSc1n[nH]c(CC(C)C)n1	1.5
Cc1oc(-c2cccc(Cl)c2)nc1CN1CCC(C(=O)NCCCN2CCCC2=O)CC1	-2.2
Cc1ccc(-c2nnc(SCC(=O)Nc3ccccc3F)o2)cc1	63.2*
CCCOc1ccc(N2CC(C(=O)Nc3ncccc3C)CC2=O)cc1 (stereo not drawn)	19.2
COC(=O)Cn1ncn2c(cc3oc(C)cc32)c1=O	-33.6
CCN(C(=O)c1ccc(C(C)(C)C)cc1)c1nnc(Cn2nnc3ccccc32)s1	66.2*
O=C(CSc1nnc(COc2ccc(F)cc2)o1)N1c2ccccc2CCc2ccccc21	-18.2
COC(=O)c1ccc(CSc2nc3c(c(=O)n2-c2ccc(Br)cc2)SCC3)o1	-5.1
CC1(C)CC(=O)c2cnc(NC(=O)c3ccco3)nc2C1	-1.5
COc1ccc(S(=O)(=O)NCc2ccco2)cc1-c1nnc2c3ccccc3c(C)nn12	7.1
COc1ccc(OCCCSc2ncccn2)cc1	-63.1
SMILES	RORa inhibitor
CCCc1cc(NCCN2CCOCC2)n2c(nc3ccccc32)c1C#N	-5.7
Cc1ccc2c(CSc3nnc(C4CC4)n3N)cc(=O)oc2c1C	2.7
CCOc1ccc(-c2nnc(SCC(=O)N3CCN(c4ccccc4)CC3)o2)cc1	-8.2
CC1CCc2c(sc3nc(SCc4nc(-c5ccccc5)no4)n(C)c(=O)c23)C1 (stereo not drawn)	18.5
O=C(O)c1cccc(COc2ccccc2Cl)c1	91.8*
O=C(Nc1ccc(Cl)cc1)N1CC=CCC1	-51.5
CCOc1ccccc1C1C(C(=O)Nc2ccc(OC)cc2)=C(C)Nc2nc(CCCO)nn21 (stereo not drawn)	7.9
CN(CC(=O)NC1CCCCC1)S(=O)(=O)c1cccc2nsnc12	0.7
c1ccn2c(SCc3cn4ccsc4n3)nnc2c1	-60.6
Nc1nc(-c2ccccc2)cc(-c2ccccc2O)n1	-49.2
CC1(C)CC(=O)C(/C=N/c2ncccc2C(=O)O)=C(O)C1	1.8
COc1cccc(-c2cc(C(F)(F)F)nc(NCc3ccco3)n2)c1	17.7
Cc1ccc(NCc2nnc(SCC(=O)N3CCCc4ccccc43)o2)c(C)c1	6.7
Cn1c(-n2c(CCN3C(=O)c4ccccc4C3=O)nc3ccccc3c2=O)nc2ccccc21	-57.1
Cc1c(-c2nc(N)nc(Nc3ccccc3)n2)oc2ccccc12	-88.7
CC(C)C1=C2CCCCC2NC(=O)N1 (stereo not drawn)	-3.7
CC(=O)NCCn1c(SCC(=O)NCC2CCCO2)nc2ccccc2c1=O (stereo not drawn)	5.6
COc1ccc(N(CC(=O)NCc2ccco2)S(C)(=O)=O)cc1Cl	1.4
N#C/C(C(=O)c1ccccc1)=C1/SC=C(N)N1c1ccccc1	-31.3
Cc1cc(/C=N/n2cnnc2)c(C)n1-c1ccc(OCc2ccc(F)cc2)cc1	70.3*
COc1cc(NS(=O)(=O)c2ccc(C)cc2)c2ncccc2c1	85.0*
Cc1nc2sccn2c1-c1csc(NCc2ccccc2)n1	62.6*
C=CCn1c(C#N)c(N)sc1=N	6.2
Cc1cc(C(=O)OCC(=O)N2C(C)CCCC2C)c(C)o1 (stereo not drawn)	3.2
CCOC(=O)C1CCCN(C(=O)C2CCN(S(=O)(=O)c3cnc[nH]3)CC2)C1 (stereo not drawn)	9.5
SMILES	RORa inhibitor
COc1cccc2c1C(=O)c1c(O)c3c(c(O)c1C2=O)C[C@@](O)(C(C)=O)C[C@@H]3O[C@H]1C[C@H](N)[C@H](O)[C@H](C)O1	77.5*
CCc1ccc(NC2=NC(C(=O)NC3CCCCC3)CC(=O)N2)cc1 (stereo not drawn)	17.2
COc1ccc(-c2nnc(SCC(=O)Nc3ncc(C)s3)n2-c2ccccc2)cc1OC	-18.2
CCOC(=O)C1=Nc2ccccc2C1=[N+]=[N-]	75.8*
Cc1ccccc1Cn1ccc(NC(=O)c2onc(C)c2Cl)n1	-87.0
Cc1cccc(NC(=O)c2cnc3n(c2=O)CCS3)c1	-75.8
COc1ccc(CCNC(=O)CSc2nc(-c3ccco3)cc(C(F)(F)F)n2)cc1OC	-13.7
